HTR1E antagonist = 5-HT1E (human) receptor antagonism; CHO 5-HT1E Ga15 NFAT-bla reporter, FRET, antagonist; actives 0.99% (n = 65,000); P28566; inhibition, % at 6 µM;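 active means inhibition above a set limit, the mean inhibition across every tested compound plus 3 SD, cut at about 29% in these data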;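 further: signal is the 460 over 535 nm emission ratio of beta-lactamase substrate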
S1P3 agonist = agonists of human S1P3 receptor; Q99500; S1P3 NFAT-BLA reporter cells, agonism, FRET ratio; relative to 1 µM S1P, basal subtracted; activation, % at 4.5 µM; actives 0.1% (n = 60,000); AID 373;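 active means activation above the screen-wide mean plus 3 SD, cut at about 4.5% in these data, passing the limit was not always enough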
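Assay system: CHO cells stably expressing human S1P3, Gα16 and NFAT-β-lactamase reporter. Timing: overnight plating, 4 h compound 37 °C, 2 h substrate RT. Signal: β-lactamase FRET emission ratio 460/535 nm. Measure: percent activation versus median 1 µM S1P response, basal-subtracted, per plate. Repeats: primary screen single test, confirmation screen in triplicate.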
5HT1E ag = agonists of human 5-HT1E serotonin receptor. P28566. CHO 5-HT1E Ga15 NFAT-bla reporter, FRET; 0% DMSO wells, 100% control agonist wells. activation, % at 6 µM. actives 0.69% (n = 65,000);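 active means activation above a set limit, the screen-wide mean activation plus 3 SD, cut at about 8.5% in these data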
5-HT1A blocker = blocks the human serotonin 5-HT1a receptor. P08908. CHO 5-HT1a Ga15 NFAT-bla reporter, antagonist mode. inhibition, % at 10 µM. actives 0.68% (n = 62,000);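 active means inhibition above the mean of all tested compounds plus 3 SD, cut at about 43% in these data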;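 further: receptor stimulated by 5-CT agonist at 100 nM near EC80; beta-lactamase reporter measured by ratiometric fluorescence of a cleavable substrate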
S1P1 ag-PAM = activates or potentiates agonism at human S1P1 receptor; P21453; S1P1 CRE-bla cells, forskolin, beta-lactamase FRET, potentiator mode; S1P1 agonist co-added at EC20, 2 nM; 100% = saturating reference agonist, 0% = basal; activation, % at 9.5 µM; actives 0.57% (n = 56,000); AID 449;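 active means activation above a cutoff set at the mean activation of all tested compounds plus 3 SD, cut at about 54% in these data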;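 further: forskolin at 4 µM as EC80 and the EC20 agonist is SEW2871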
5HT1a ag = agonists of human 5-HT1a serotonin receptor. P08908. actives 0.56% (n = 65,000). CHO 5-HT1a Ga15 NFAT-bla reporter, FRET ratio; 0% basal, 100% maximal reference agonist. activation, % at 10 µM;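 active means activation above the screen-wide mean activation plus 3 SD, cut at about 19% in these data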
Of the large screens only hits and unclear results are named; the others gave an inactive call. Most compounds without a hit are left out; they make up all but 3% or so of the library.

CCNc1nc(SCc2ccccc2)nc(N2CCOCC2)n1	HTR1E antagonist 36
COCCCNC(=O)c1ccc(CS(=O)(=O)c2ccc(OC)cc2)o1	HTR1E antagonist 31
CCCc1ccc(OCc2nc(-c3ccc(NC(=O)c4ccco4)cc3)no2)cc1	S1P1 ag-PAM 94
Cc1cc(NC(=O)NC2CCCN2S(=O)(=O)c2ccc(Cl)cc2)no1 (centres undefined)	none
CCCCCN=Cc1c(C)[nH]n(-c2nc3ccccc3s2)c1=O	none
O=C(COC(=O)CCC1CCCC1)Nc1ccc(Cl)cn1	5HT1E ag 59
CC(C)(C)NC(=O)C(c1ccco1)N(C(=O)Cn1nnc(-c2ccc(F)cc2)n1)c1cccc(F)c1 (centres undefined)	5HT1E ag 10
Cc1ccc(C)n1NC(=O)c1ccc(Cl)cc1Cl	none
COc1ccccc1N1CCN(C/C(C)=C/c2ccccc2)CC1	5-HT1A blocker 84
CC(=O)Nc1ccc(S(=O)(=O)N2CCSC2c2ccccc2Cl)cc1 (centres undefined)	HTR1E antagonist 35

Screening results from PubChem BioAssay.
